In brackets after ≈: the same amount, converted by molar mass. Activity calls are given as the source filed them. No cut-off for these calls is given here.
Legend:
Staphylococcus aureus [1] = assay: Antibacterial activity against Staphylococcus aureus ATTC 25923 after 16 to 18 hrs by serial dilution method; type: functional
In short: (§1)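 Serial drug dilutions in Mueller-Hinton broth adjusted to pH 5.0 with phosphate buffer, inoculated with standardized bacterial suspension, incubated 16–18 h at 37 °C; MIC taken as lowest concentration without conspicuous growth.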

Staphylococcus aureus [2] = assay: Antibacterial activity against Staphylococcus aureus ATTC 25923 at MIC after 3 to 4 days by disc diffusion method; type: functional
In short: (§2)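 Agar well diffusion: seeded agar plates dried 1 h at 37 °C, wells punched and filled with test compound at MIC level in DMSO; DMSO solvent control. Plates in triplicate, kept at 37 °C for 3–4 days; zone of inhibition read.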

Escherichia coli [3] = assay: Antibacterial activity against Escherichia coli ATTC 25922 after 16 to 18 hrs by serial dilution method; type: functional; in short: as §1
Escherichia coli [4] = assay: Antibacterial activity against Escherichia coli ATTC 25922 at MIC after 3 to 4 days by disc diffusion method; type: functional; in short: as §2
Pseudomonas aeruginosa [5] = assay: Antibacterial activity against Pseudomonas aeruginosa ATTC 27853 after 16 to 18 hrs by serial dilution method; type: functional; in short: as §1
Pseudomonas aeruginosa [6] = assay: Antibacterial activity against Pseudomonas aeruginosa ATTC 27853 at MIC after 3 to 4 days by disc diffusion method; type: functional; in short: as §2
Klebsiella pneumoniae [7] = assay: Antibacterial activity against recultured Klebsiella pneumoniae after 16 to 18 hrs by serial dilution method; type: functional; in short: as §1
Klebsiella pneumoniae [8] = assay: Antibacterial activity against recultured Klebsiella pneumoniae at MIC after 3 to 4 days by disc diffusion method; type: functional; in short: as §2
Rattus norvegicus = assay: Antiinflammatory activity rat assessed as reduction of carrageenan-induced paw oedema at 100 mg/kg, po administered 30 mins before carrageenan challenge measured after 60 to 180 mins; type: functional, organism-based; set-up: dose 100 mg/kg
In short: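 Rats randomly assigned, 100 mg/kg orally as suspension in 1% carboxymethyl cellulose, 30 min before carrageenan injected into right hind paw. Paw thickness measured with vernier callipers at 60, 120 and 180 min. Diclofenac reference; mean ± SEM, n = 6, vs vehicle control.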

Mus musculus [9] = assay: Analgesic activity Wistar albino mouse assessed as tail withdrawal latency time at 100 mg/kg, po administered by intragastric tube after 60 mins (reference value: 1.363 +/- 0.1297 sec); type: functional
Mus musculus [10] = assay: Analgesic activity Wistar albino mouse assessed as tail withdrawal latency time at 100 mg/kg, po administered by intragastric tube after 120 mins (reference value: 1.363 +/- 0.1297 sec); type: functional
Mus musculus [11] = assay: Analgesic activity Wistar albino mouse assessed as tail withdrawal latency time at 100 mg/kg, po administered by intragastric tube after 180 mins (reference value: 1.363 +/- 0.1297 sec); type: functional
Talaromyces marneffei [12] = assay: Antifungal activity against recultured Penicillium marneffei by serial plate dilution method; type: functional
Talaromyces marneffei [13] = assay: Antifungal activity against recultured Penicillium marneffei at MIC after 3 to 4 days; type: functional
[14] = system: Trichophyton mentagrophytes; assay: Antifungal activity against recultured Trichophyton mentagrophytes by serial plate dilution method; type: functional
[15] = system: Trichophyton mentagrophytes; assay: Antifungal activity against recultured Trichophyton mentagrophytes at MIC after 3 to 4 days; type: functional
Aspergillus flavus [16] = assay: Antifungal activity against Aspergillus flavus NCIM 524 by serial plate dilution method; type: functional
Aspergillus flavus [17] = assay: Antifungal activity against Aspergillus flavus NCIM 524 at MIC after 3 to 4 days; type: functional
Aspergillus fumigatus [18] = assay: Antifungal activity against Aspergillus fumigatus NCIM 902 by serial plate dilution method; type: functional
Aspergillus fumigatus [19] = assay: Antifungal activity against Aspergillus fumigatus NCIM 902 at MIC after 3 to 4 days; type: functional

| Compound | MIC (Staphylococcus aureus [1]) [µM] | diameter of the inhibition zone (DIZ) (Staphylococcus aureus [2]) [mm] | MIC (Escherichia coli [3]) [µM] | diameter of the inhibition zone (DIZ) (Escherichia coli [4]) [mm] | MIC (Pseudomonas aeruginosa [5]) [µM] | diameter of the inhibition zone (DIZ) (Pseudomonas aeruginosa [6]) [mm] | MIC (Klebsiella pneumoniae [7]) [µM] | diameter of the inhibition zone (DIZ) (Klebsiella pneumoniae [8]) [mm] | Activity (Rattus norvegicus) | Time (Mus musculus [9]) [s] | Time (Mus musculus [10]) [s] | Time (Mus musculus [11]) [s] | MIC (Talaromyces marneffei [12]) [µM] | diameter of the inhibition zone (DIZ) (Talaromyces marneffei [13]) [mm] | MIC [14] [µM] | diameter of the inhibition zone (DIZ) [15] [mm] | MIC (Aspergillus flavus [16]) [µM] | diameter of the inhibition zone (DIZ) (Aspergillus flavus [17]) [mm] | MIC (Aspergillus fumigatus [18]) [µM] | diameter of the inhibition zone (DIZ) (Aspergillus fumigatus [19]) [mm] |
| --- | --- | --- | --- | --- | --- | --- | --- | --- | --- | --- | --- | --- | --- | --- | --- | --- | --- | --- | --- | --- |
| CC1(C)S[C@@H]2[C@H](NC(=O)[C@H](N)c3ccccc3)C(=O)N2[C@H]1C(=O)O [AMPICILLIN] | 4.46 (≈ 1.56 µg/mL) | 22 | 17.9 (≈ 6.25 µg/mL) | 30 | 17.9 (≈ 6.25 µg/mL) | 25 | 17.9 (≈ 6.25 µg/mL) | 23 | – | – | – | – | – | – | – | – | – | – | – | – |
| COc1ccc(-c2nn3c(-c4cc(OC)ccc4Br)nnc3s2)cc1 | 15 (≈ 6.25 µg/mL) | 16 | 15 (≈ 6.25 µg/mL) | 16 | 15 (≈ 6.25 µg/mL) | 16 | 15 (≈ 6.25 µg/mL) | 16 | Active | 2.379 | 2.674 | 2.44 | 29.9 (≈ 12.5 µg/mL) | 11 | 15 (≈ 6.25 µg/mL) | 16 | 29.9 (≈ 12.5 µg/mL) | 11 | 15 (≈ 6.25 µg/mL) | 16 |
| CC(C)=CCN1CC[C@]2(C)c3cc(O)ccc3C[C@H]1[C@H]2C [(+)-PENTAZOCINE] | – | – | – | – | – | – | – | – | – | 7.075 | 6.863 | 7.025 | – | – | – | – | – | – | – | – |
| COc1ccc(Br)c(-c2nnc3n2NC(c2ccc(C)cc2)S3)c1 (centres undefined) | 31 (≈ 12.5 µg/mL) | 11 | 15.5 (≈ 6.25 µg/mL) | 16 | 15.5 (≈ 6.25 µg/mL) | 16 | 15.5 (≈ 6.25 µg/mL) | 16 | Active | 2.403 | 2.643 | 2.438 | 31 (≈ 12.5 µg/mL) | 11 | 31 (≈ 12.5 µg/mL) | 11 | 15.5 (≈ 6.25 µg/mL) | 16 | 15.5 (≈ 6.25 µg/mL) | 16 |
| CCC(C)n1ncn(-c2ccc(N3CCN(c4ccc(OCC5COC(Cn6cncn6)(c6ccc(Cl)cc6Cl)O5)cc4)CC3)cc2)c1=O (centres undefined) [ITRACONAZOLE] | – | – | – | – | – | – | – | – | – | – | – | – | 2.21 (≈ 1.56 µg/mL) | 22 | 8.86 (≈ 6.25 µg/mL) | 30 | 8.86 (≈ 6.25 µg/mL) | 25 | 8.86 (≈ 6.25 µg/mL) | 23 |
| COc1ccc(Br)c(-c2nnc3sc(-c4ccc(I)cc4I)nn23)c1 | 19.6 (≈ 12.5 µg/mL) | 11 | 19.6 (≈ 12.5 µg/mL) | 11 | 19.6 (≈ 12.5 µg/mL) | 11 | 19.6 (≈ 12.5 µg/mL) | 11 | – | 2.038 | 2.088 | 2.225 | 19.6 (≈ 12.5 µg/mL) | 11 | 19.6 (≈ 12.5 µg/mL) | 11 | 19.6 (≈ 12.5 µg/mL) | 11 | 19.6 (≈ 12.5 µg/mL) | 11 |
| COc1ccc(Br)c(-c2nnc3n2NC(c2ccc(-c4ccccc4)cc2)S3)c1 (centres undefined) | 26.9 (≈ 12.5 µg/mL) | 11 | 26.9 (≈ 12.5 µg/mL) | 11 | 26.9 (≈ 12.5 µg/mL) | 11 | 13.4 (≈ 6.25 µg/mL) | 16 | – | 2.102 | 2.067 | 2.455 | 26.9 (≈ 12.5 µg/mL) | 11 | 26.9 (≈ 12.5 µg/mL) | 11 | 13.4 (≈ 6.25 µg/mL) | 16 | 26.9 (≈ 12.5 µg/mL) | 11 |
| COc1ccc(Br)c(-c2nnc3sc(-c4ccccc4)nn23)c1 | 32.3 (≈ 12.5 µg/mL) | 11 | 32.3 (≈ 12.5 µg/mL) | 11 | 32.3 (≈ 12.5 µg/mL) | 11 | 32.3 (≈ 12.5 µg/mL) | 11 | – | 1.963 | 2.125 | 2.5 | 16.1 (≈ 6.25 µg/mL) | 16 | 32.3 (≈ 12.5 µg/mL) | 11 | 32.3 (≈ 12.5 µg/mL) | 11 | 32.3 (≈ 12.5 µg/mL) | 11 |
| COc1ccc(Br)c(-c2nnc3n2NC(c2ccccc2)S3)c1 (centres undefined) | 32.1 (≈ 12.5 µg/mL) | 11 | 16.1 (≈ 6.25 µg/mL) | 16 | 32.1 (≈ 12.5 µg/mL) | 11 | 32.1 (≈ 12.5 µg/mL) | 11 | – | 3.181 | 3.46 | 3.391 | 6.25 (≈ 2.43 µg/mL) | 16 | 12.5 (≈ 4.87 µg/mL) | 11 | 12.5 (≈ 4.87 µg/mL) | 11 | 6.25 (≈ 2.43 µg/mL) | 16 |
| COc1ccc(Br)c(-c2nnc3n2NC(c2ccccc2OC)S3)c1 (centres undefined) | 29.8 (≈ 12.5 µg/mL) | 11 | 14.9 (≈ 6.25 µg/mL) | 16 | 29.8 (≈ 12.5 µg/mL) | 11 | 29.8 (≈ 12.5 µg/mL) | 11 | Active | 2.387 | 2.652 | 2.501 | 29.9 (≈ 12.5 µg/mL) | 11 | 14.9 (≈ 6.25 µg/mL) | 16 | 14.9 (≈ 6.25 µg/mL) | 16 | 14.9 (≈ 6.25 µg/mL) | 16 |
| COc1ccc(Br)c(-c2nnc3sc(-c4ccc(C)cc4O)nn23)c1 | 29.9 (≈ 12.5 µg/mL) | 11 | 15 (≈ 6.25 µg/mL) | 16 | 15 (≈ 6.25 µg/mL) | 16 | 15 (≈ 6.25 µg/mL) | 16 | Active | 2.388 | 3.321 | 3.121 | 29.9 (≈ 12.5 µg/mL) | 11 | 15 (≈ 6.25 µg/mL) | 16 | 15 (≈ 6.25 µg/mL) | 16 | 15 (≈ 6.25 µg/mL) | 16 |
| COc1ccc(Br)c(-c2nnc3sc(-c4ccc(C)cc4)nn23)c1 | 15.8 (≈ 6.32 µg/mL) | 16 | 15.8 (≈ 6.32 µg/mL) | 16 | 31.1 (≈ 12.5 µg/mL) | 11 | 15.8 (≈ 6.32 µg/mL) | 16 | Active | 2.384 | 2.681 | 2.47 | 31.1 (≈ 12.5 µg/mL) | 11 | 15.8 (≈ 6.32 µg/mL) | 16 | 31.1 (≈ 12.5 µg/mL) | 11 | 31.1 (≈ 12.5 µg/mL) | 11 |
| COc1ccc(Br)c(-c2nnc3sc(-c4cc(C)cc(C)c4)nn23)c1 | 30.1 (≈ 12.5 µg/mL) | 11 | 15.1 (≈ 6.25 µg/mL) | 16 | 15.1 (≈ 6.25 µg/mL) | 16 | 15.1 (≈ 6.25 µg/mL) | 16 | – | 2.175 | 2.075 | 2.238 | 30.1 (≈ 12.5 µg/mL) | 11 | 15.1 (≈ 6.25 µg/mL) | 16 | 15.1 (≈ 6.25 µg/mL) | 16 | 15.1 (≈ 6.25 µg/mL) | 16 |

— ChEMBL document CHEMBL1955832, “Facile synthesis, characterization and pharmacological activities of 3,6-disubstituted 1,2,4-triazolo[3,4-b][1,3,4]thiadiazoles and 5,6-dihydro-3,6-disubstituted-1,2,4-triazolo[3,4-b][1,3,4]thiadiazoles” (2012)
